Experiments:
[1] = tested on: Salmonidae; test: Displacement of ethidium bromide form salmon testes sperm DNA by fluorescence plate reader
Method in brief: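 Salmon testes sperm DNA (25 μg mL⁻¹) with ethidium bromide (0.5 μg mL⁻¹) in TE, compound final concentrations 100 to 0.01 μM in tenfold steps. n = 4 per dose, n = 8 for controls. Fluorescence measured, background EtBr subtracted and divided by the DNA+EtBr control. KS is the concentration giving 50% fluorescence decrease.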

[2] = tested on: HCT-116; test: Cytotoxicity against human HCT116 cells after 72 hrs by MTS assay; assay type: functional, cell-based; details: HCT-116, 72 h
Method in brief: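 HCT-116 colon tumor cells plated and incubated overnight at 37 °C, then given serially diluted samples in DMSO for a further 72 h. Etoposide as positive control and DMSO as negative control. MTS/PMS added for 3 h, absorbance read at 490 nm, IC50 derived from serial dilution data.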

[3] = biological target: T1, DNA topoisomerase 1 (Homo sapiens) (UniProt P11387); test: Inhibition of topoisomerase 1-mediated relaxation of supercoiled DNA assessed as DNA cleavage at 500 uM relative to control; design: scale not given: the % may be the effect or the level left
T1 sequence (whole entry): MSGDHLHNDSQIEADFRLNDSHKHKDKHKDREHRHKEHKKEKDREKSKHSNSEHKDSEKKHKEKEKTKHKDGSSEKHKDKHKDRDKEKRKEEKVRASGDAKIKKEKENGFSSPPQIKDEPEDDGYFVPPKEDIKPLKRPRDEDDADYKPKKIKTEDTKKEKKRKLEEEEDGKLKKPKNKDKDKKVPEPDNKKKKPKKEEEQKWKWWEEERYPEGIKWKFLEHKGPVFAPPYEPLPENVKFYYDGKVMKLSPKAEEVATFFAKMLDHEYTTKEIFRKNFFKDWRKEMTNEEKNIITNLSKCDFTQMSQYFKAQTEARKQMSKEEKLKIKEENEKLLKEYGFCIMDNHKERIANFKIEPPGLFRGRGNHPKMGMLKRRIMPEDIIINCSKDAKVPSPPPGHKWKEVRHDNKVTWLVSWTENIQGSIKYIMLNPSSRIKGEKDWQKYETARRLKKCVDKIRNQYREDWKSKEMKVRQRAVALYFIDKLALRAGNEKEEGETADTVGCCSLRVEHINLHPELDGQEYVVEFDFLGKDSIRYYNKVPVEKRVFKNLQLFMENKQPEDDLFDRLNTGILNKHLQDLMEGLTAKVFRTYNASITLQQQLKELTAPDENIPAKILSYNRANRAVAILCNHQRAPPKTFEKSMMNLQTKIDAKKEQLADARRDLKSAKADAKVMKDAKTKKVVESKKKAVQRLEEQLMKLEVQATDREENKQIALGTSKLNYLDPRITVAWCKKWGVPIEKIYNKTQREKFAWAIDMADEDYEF
Method in brief: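 Radiolabeled supercoiled rf M13 mp19 DNA with purified topoisomerase I (80-120 ng) in Tris-HCl 50 mM pH 7.5, KCl 85 mM, MgCl2 10 mM, EDTA 0.5 mM, BSA 30 μg/mL, DTT 2 mM. Compound in DMSO, 30 °C for 30 min, then proteinase K/SDS at 37 °C for 60 min. 0.8% agarose gel, bands excised and scintillation counted. % cleaved from nicked plus linear bands over total, minus endogenous cleavage. 9-aminocamptothecin as reference.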

[4] = biological target: T1, DNA topoisomerase 1 (Homo sapiens); test: Inhibition of topoisomerase 1-mediated relaxation of supercoiled DNA assessed as DNA cleavage at 9 uM relative to control; design: scale not given: the % may be the effect or the level left
Method in brief: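 Radiolabelled supercoiled rf M13 mp19 DNA (500 ng) and purified topoisomerase I (80-120 ng) in Tris-HCl 50 mM pH 7.5, KCl 85 mM, MgCl2 10 mM, EDTA 0.5 mM, BSA 30 µg/mL, DTT 2 mM. Compound added in DMSO; 30 °C, 30 min. Proteinase K/SDS stop (37 °C, 60 min). Bands resolved on 0.8% agarose, excised and scintillation-counted. Nicked+linear counts taken as % of total, minus endogenous cleavage.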

Row | Compound | IC50 [2] | other results
1 | Cn1cc2c3c1C(=O)c1[nH]cc(-c4ccc(O)cc4)c1C3=[N+]([O-])CC2 | 16500 nM | Ks [1]: 30 µM; Activity [3]: 26%
2 | O=C1C(Br)=CC2(C=C1Br)CCNC1=C2C2=NCCc3c(Br)[nH]c(c32)C1=O | 77 nM | –
3 | O=C1C2=C(C3=NCCc4c(Br)[nH]c1c43)C1(C=CN2)C=C(Br)C(O)C(Br)=C1 (stereo not given) | 222 nM | –
4 | O=C1C2=C(C3=NCCc4c(Br)[nH]c1c43)C1(C=C(Br)C(O)C(Br)=C1)CCN2 (stereo not given) | 645 nM | –
5 | COC1[C@H]2C(=O)C=C3S[C@H]4C[C@]31C1=C(N4)C(=O)c3[nH]cc4c3C1=[N+]2CC4 (stereo not given in full) | 232 nM | –
6 | O=C1C2=C(C3=NCCc4c[nH]c1c43)C1(C=CN2)C=C(Br)C(O)C(Br)=C1 (stereo not given) | 197 nM | –
7 | O=C1c2[nH]cc3c2C(=[N+](O)CC3)c2c(-c3ccc(O)cc3)c[nH]c21 | 128000 nM | Ks [1]: 20 µM; Activity [3]: 45%
8 | O=C1C2=C3C4=[N+](CCc5c(Br)[nH]c1c54)C1C(O)C(Br)=CC3(CCN2)C1O (stereo not given) | 12500 nM | –
9 | NC1[C@H]2C(=O)C=C3S[C@H]4C[C@]31C1=C(N4)C(=O)c3[nH]cc4c3C1=[N+]2CC4 (stereo not given in full) | 119 nM | –
10 | CC[C@@]1(O)C(=O)OCc2c1cc1n(c2=O)Cc2cc3c(N)cccc3nc2-1 | – | Activity [4]: 87%
11 | O=C1c2[nH]cc3c2C(=NCC3)c2c(-c3c[nH]c4ccccc34)c[nH]c21 | – | Ks [1]: 20 µM
12 | CN1CCc2c[nH]c3c2C1=CC(=O)C3=O [DAMIRONE B] | 3100 nM | –
13 | O=C1C2=C(C3=NCCc4c[nH]c1c43)C1(C=C(Br)C(O)C(Br)=C1)CCN2 (stereo not given) [DIHYDRODISCORHABDIN C] | 323 nM | –
14 | O=C1C2=C3C4=[N+](CCc5c[nH]c1c54)[C@H]1C[C@@]34C[C@@H](N2)SC4=CC1=O [DISCORHABDIN D] | 595 nM | –
15 | O=C1C=CC23CC(NC4=C2C2=NCCc5c[nH]c(c52)C4=O)SC3=C1 (stereo not given) [DISCORHABDIN G] | 327 nM | –
16 | O=C(O)CNC1C2C(=O)C=C3SC4CC31C1=C(N4)C(=O)c3[nH]cc4c3C1=[N+]2CC4 (stereo not given) [DISCORHABDIN N] | 2250 nM | –
17 | O=C1C2=C3C4=[N+](CCc5c[nH]c1c54)C1CC3(C=C(Br)C1O)CCN2 (stereo not given) [DISCORHABDIN V] | 1270 nM | –
18 | O=C1C[C@H]2S[C@H]3C[C@]2(C=C1Br)C1=C(N3)C(=O)c2[nH]cc3c2C1=NCC3 [DISCORHABDINE A] | 7 nM | –
19 | C[N+]1=C2C=C(N)C(=O)c3[nH]cc(c32)CC1 [MAKALUVAMINE C] | 1090 nM | –
20 | CN1CCc2c[nH]c(C(=O)O)c2C1=O [MAKALUVIC ACID A] | 28400 nM | –
21 | O=C1c2[nH]cc3c2C(=NCC3)c2c(-c3ccc(O)cc3)c[nH]c21 [TSITSIKAMMAMINE A] | 1410 nM | Ks [1]: 15 µM; Activity [3]: 59%
22 | Cn1cc2c3c1C(=O)c1[nH]cc(-c4ccc(O)cc4)c1C3=NCC2 [TSITSIKAMMAMINE B] | 2380 nM | Ks [1]: 45 µM; Activity [3]: 27%
